Compound activity: PubChem, SRMLSC
Yeast growth inh: growth inhibitors of yeast BB579 in restrictive medium, primary screen, yeast lifespan-shortening project, S. cerevisiae; OD615, 48 h; inhibition, % at 10 µM; hit rate 0.51% among 140,000;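 active means inhibition above a set limit, 3 SD over the mean compound inhibition, cut at about 44% in these data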
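System: DeaD yeast strain BB579; buffer or medium: CSMM-D dextrose restrictive medium; technique: OD at 615 nm; schedule: 4 h cell preincubation, 48 h compound exposure, 30 °C humidified; doses: single 10 µM dose; controls: amphotericin B 10 µg/mL, positive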
PostGolgi yeast: phenotypic screen on post-Golgi transport, primary screen | post-Golgi transport phenotypic cell assay | inhibition, % at 10 µM | hit rate 0.9% among 98,000;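 further: yeast cells grown in 1536-well plates; yeast grown about 18 h at 30C before absorbance read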
PostGolgi ctrl: growth inhibition of yeast control strain, primary screen, counter-screen for post-Golgi transport modulator project. efflux-deficient yeast background strain, growth absorbance A615, 16 h. inhibition, % at 10 µM. hit rate 5% among 98,000. AID 738, 2007
Yeast lifespan up: compounds extending yeast replicative lifespan, primary screen, S. cerevisiae, OD615 | S. cerevisiae growth with nicotinamide; deaD strain in restrictive glucose medium | hit rate 0.68% among 130,000 | inhibition of the nicotinamide effect, % at 10 µM | AID 775, 2007;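 active means inhibition above a set limit, placed 3 SD over the median of all compounds, cut at about 26% in these data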
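Assay system: DeaD-strain S. cerevisiae. Medium: CSMM-D glucose medium, restrictive. Reagent: nicotinamide, 1.5 mM, co-present with compound. Compound: 10 µM single point, 0.25% DMSO. Schedule: culture preincubation 4 h, compound exposure 48 h, both 30 °C. Detection: absorbance at 615 nm.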
Of the large screens only hits and unclear results are named; the others gave an inactive call. Shown is part of a subset that was picked to be rich in hits. Unless noted, no stated cut-off is given here; in the data, active means inhibition above about 30%; inactive means the rest.

O=C(Nc1ccc(SC(F)F)cc1)c1ccc2nccnc2c1	PostGolgi ctrl 31
O=C(c1ccco1)N1CCN(C(=O)c2cc(-c3ccccc3)nc3ccccc23)CC1	PostGolgi ctrl 31
CCc1nc(SCc2nc3ccccc3[nH]2)c2oc3ccccc3c2n1	PostGolgi ctrl 69.0
CC1CCN(C(=O)CCNC(=O)Cn2cnc3sc4c(c3c2=O)CCCC4)CC1	none
Cc1ccc(OCc2nc(C#N)c(NCc3ccco3)o2)cc1	none
CCOC(=O)c1ccc(NC(=O)c2ccccc2[N+](=O)[O-])cc1	none (no result: PostGolgi yeast, PostGolgi ctrl)
COc1ccc(CCNC(=O)CSc2nnc(NC(C)=O)s2)cc1OC	none (no result: PostGolgi yeast, PostGolgi ctrl)
COc1ccc(OCC(=O)N2CCN(c3nnc(-c4ccccc4)c4ccccc34)CC2)cc1	PostGolgi ctrl 32
N#CCC(CNc1ncc(C(F)(F)F)cc1Cl)OC(=O)c1cccc([N+](=O)[O-])c1 (centres undefined)	none
CC(c1ccccc1)N1CCn2c(nc3cc(NC(=O)c4cccs4)ccc32)C1 (centres undefined)	Yeast lifespan up 55.5
CCCC(c1nnnn1Cc1cccs1)N1CCN(c2nc3ccccc3s2)CC1 (centres undefined)	PostGolgi yeast 47
Cc1cc(NC(=O)CSc2ncccn2)no1	none (no result: PostGolgi yeast, PostGolgi ctrl, Yeast lifespan up)
CCOc1ccc(OCC)c(NC(=O)C2CCCN2S(=O)(=O)c2cccc3cccnc23)c1 (centres undefined)	none
CCc1nc2ccccc2c(=O)n1NC(=O)c1c(O)c2cccc3c2n(c1=O)CCC3	Yeast growth inh 83
Cn1c(N)c(C(=O)COC(=O)c2cc(-c3ccccc3)nc3ccccc23)c(=O)n(Cc2ccccc2)c1=O	Yeast lifespan up 30.5 (no result: PostGolgi yeast, PostGolgi ctrl)
O=[N+]([O-])c1cc(C(F)(F)F)ccc1N/N=C/c1cc2ccccc2nc1Cl	PostGolgi yeast 44.1
O=C1N=C(N2CCCC2)S/C1=C\c1cn[nH]c1-c1ccccc1	none (no result: PostGolgi yeast, PostGolgi ctrl)
Nc1nc(-c2cccc(NS(=O)(=O)c3ccccc3)c2)cs1	none
Cc1cc(NC(=O)CSc2ncn(-c3ccccc3)n2)no1	PostGolgi ctrl 33
C/C(=N\NC(=O)c1ccc(CSc2cccc3cccnc23)cc1)C1CCCCC1	Yeast growth inh 71 (no result: PostGolgi yeast, PostGolgi ctrl)
COc1ccc(-c2cc(N)n(S(=O)(=O)c3c(F)c(F)c(F)c(F)c3F)n2)cc1OC	PostGolgi yeast 103.9, PostGolgi ctrl 67.6, Yeast lifespan up 76.9
O=c1[nH]c2c(s1)C(c1ccco1)C1C3CCC(C3)C1S2 (centres undefined)	none
O=C(O)c1ccc(S(=O)(=O)NC2CCCCC2)cc1	none
CC1(C)CC(=O)C2=C(C1)N(CC1CCCO1)C(=O)C2(NC(=O)c1cccnc1)C(F)(F)F (centres undefined)	none
COc1ccc(OC)c(N(CC(=O)Nc2ccc(NC(C)=O)cc2)S(C)(=O)=O)c1	PostGolgi ctrl 30.6
CCOc1ccc(-c2nc(N)ncc2Oc2cccc(OC)c2)c(O)c1	none
c1ccc(CCn2nnnc2C(c2cccnc2)N2CCN(c3nc4ccccc4s3)CC2)cc1 (centres undefined)	PostGolgi yeast 43
COc1ccc(-c2cc(C(=O)NCc3cn(C)nc3C)c3ccccc3n2)cc1OC	none (no result: PostGolgi yeast, PostGolgi ctrl)
COC(=O)c1c(NC(NC(=O)C(C)(C)C)C(Cl)(Cl)Cl)sc2c1CCC2 (centres undefined)	PostGolgi ctrl 51
CCOc1cc(/C=N/n2cnnc2)ccc1OC(=O)c1cccc([N+](=O)[O-])c1	PostGolgi ctrl 36.4
O=C1C(NS(=O)(=O)c2cccs2)=C(N2CCN(c3ccccc3)CC2)C(=O)c2ccccc21	PostGolgi ctrl 57.2
CCOc1cc2c3c(c1)C1(Nc4ccccc4S1)C(=O)N3C(C)(C)CC2C (centres undefined)	PostGolgi ctrl 37.0
O=P(OC1CCCCC1)(OC1CCCCC1)C(O)c1c(Cl)cccc1Cl (centres undefined)	PostGolgi ctrl 36
Cc1ccc(NC(=O)CSCC(=O)N2c3ccccc3CCc3ccccc32)cc1	none
Nc1c(C(=O)Nc2ccc(F)cc2)sc2nc(-c3ccco3)ccc12	PostGolgi ctrl 39.7
O=C1C2CC=CCC2C(=O)N1c1n[nH]c(CCc2ccccc2)n1 (centres undefined)	PostGolgi yeast 34.1
O=C(NCc1ccc(Cl)cc1)c1ccccc1CCc1ccccc1	Yeast lifespan up 41.0 (no result: PostGolgi yeast, PostGolgi ctrl)
Cc1ccc(NC(=O)CC2S/C(=N/c3nccs3)N(C)C2=O)c(C)c1 (centres undefined)	PostGolgi ctrl 32
OC(CNCc1ccco1)Cn1c2ccc(Br)cc2c2cc(Br)ccc21 (centres undefined)	PostGolgi yeast 106, PostGolgi ctrl 99
Cc1ccc2nc(N3C(=O)C(O)=C(C(=O)c4cc5ccccc5o4)C3c3cccs3)sc2c1 (centres undefined)	none
CCc1cccc(CC)c1NC(=O)COC(=O)CCc1cc(OC)c(OC)c(OC)c1	none (no result: PostGolgi yeast, PostGolgi ctrl)
COC(=O)c1nn(-c2ccccc2)nc1-c1nn(-c2ccccc2)nc1C(=O)OC	PostGolgi yeast 35.7, PostGolgi ctrl 76.8
CC(CCc1ccccc1)NC(=O)COc1ccc(S(=O)(=O)N2CCOCC2)cc1[N+](=O)[O-] (centres undefined)	none (no result: PostGolgi yeast, PostGolgi ctrl)
Cc1ccc(S(=O)(=O)NC2=C(N3CCN(Cc4ccccc4)CC3)C(=O)c3ccccc3C2=O)cc1	PostGolgi ctrl 45.7
COC(=O)c1ccc(NC(=O)Nc2ccc(F)c(Cl)c2)cc1	PostGolgi ctrl 35
COc1ccc(OC)c(NC(=O)C(=O)NCCC2=CCCCC2)c1	none (no result: PostGolgi yeast, PostGolgi ctrl)
O=C1CCCCC(=O)N(c2ccccc2)c2ccccc21	PostGolgi ctrl 31.5
O=C(COC(=O)CCS(=O)(=O)c1ccc(Cl)cc1)NCCc1ccccc1	none (no result: PostGolgi yeast, PostGolgi ctrl)
Cc1cc(C(C)(C)C)ccc1OCCN1CCCC1	PostGolgi yeast 66.8
COc1ccc(Oc2ccc(/C=C/C(=O)c3cccc(OC)c3)cc2[N+](=O)[O-])cc1	none (no result: PostGolgi yeast, PostGolgi ctrl)
Cc1cc(C)c(S(=O)(=O)c2ccccc2C)c(Oc2ccccc2)n1	PostGolgi ctrl 30
COc1cc(S(=O)(=O)NCCN2CCOCC2)c(OC)cc1Cl	PostGolgi ctrl 32.4
Cc1oc2c(c1C(=O)NCc1cc(C(=O)O)co1)CCCC2	none
Cc1nn(C(C)(C)C)c(OC(=O)c2ccco2)c1Sc1ccccc1	PostGolgi ctrl 35.5
CCCN(CCC)C(=O)CC(c1ccccc1)c1ccc(C)cc1O (centres undefined)	none
Cc1ccc(S(=O)(=O)NC(C)C(c2cccs2)N2CCN(c3ccccc3)CC2)cc1 (centres undefined)	PostGolgi ctrl 46.7
Cc1ccc(SCCOCCN2CCc3ccccc3C2)cc1	none (no result: PostGolgi yeast, PostGolgi ctrl)
CCCCn1c(SCC(=O)NCc2ccco2)nc2ccccc2c1=O	none
CC1=C(C(=O)OCC(C)C)C(c2ccccc2Cl)NC(=O)N1C (centres undefined)	none
Cc1ccc(C(=O)Nc2ccc(Br)cc2)cc1S(=O)(=O)Nc1ccccn1	none (no result: PostGolgi yeast, PostGolgi ctrl)
Cc1ccc(C(=O)NCc2ccco2)cc1S(=O)(=O)N1CCCCC1	none
CC(=O)Nc1nc(-c2cccs2)cs1	none
CCC(CO)NC(=O)c1cc2c(s1)CCC2 (centres undefined)	PostGolgi yeast 31
CCOC(=O)c1coc(CNC(=O)c2c(C)oc3c2CCCC3)c1	PostGolgi ctrl 31.9
CSCCC(NC(=O)c1cccc(C)c1)C(=O)OCC(=O)NC(=O)c1cccn1C (centres undefined)	none (no result: PostGolgi yeast, PostGolgi ctrl)
S=c1[nH]nc(-c2ccco2)n1/N=C/c1ccc(Cl)cc1Cl	PostGolgi ctrl 38.8
Cc1ccc(OCC(=O)N2CCN(c3nnc(-c4ccc(C)cc4)c4ccccc34)CC2)cc1	PostGolgi ctrl 71
Cc1ccc(OCC(=O)N/N=C/c2c[nH]c3ccccc23)c([N+](=O)[O-])c1	none (no result: PostGolgi yeast, PostGolgi ctrl)
